The subject of test [1] is Trypanosoma cruzi. The test is described as follows: Antitrypanosomal activity against extracellular Trypanosoma cruzi Tulahuen clone C4. In kind it is functional, organism-based.
In test [2] the test system is Trypanosoma cruzi. The test can be described thus: Antitrypanosomal activity against intracellular Trypanosoma cruzi Tulahuen clone C4 assessed as cleavage of […]. In kind it is functional, organism-based. Summed up: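 Transgenic T. cruzi (Tulahuen strain, clone C4) expressing β-galactosidase were exposed to added compound. Growth of the intracellular form was read as cleavage of chlorophenol red-β-D-galactoside (CPRG) at 570 nm.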

Another test deals with Vero. The test is described as follows: Cytotoxicity against african green monkey Vero cells after 4 hrs by MTT assay. In kind it is cell-based. Particulars: Chlorocebus sabaeus. Summed up:
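Adherent Vero cells were treated with compound and incubated 4 h at 37°. Viability was read from MTT reduction in an ELISA reader at 570 nm.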
On the technique in general: Formazan colour is commonly taken as a measure of viable cells.

The IC50 is the concentration that gives 50% inhibition. `C=CC1=C(C)[C@@H]2CC[C@H]3[C@](C)(CO)CCC[C@]3(C)[C@H]2CC1` displayed an IC50 with Trypanosoma cruzi [1] of 48 µM.

With `C=CC1=C(C)[C@@H]2C[C@@H](OC(C)=O)[C@H]3[C@](C)(CO)CCC[C@]3(C)[C@H]2CC1`, the IC50 in the test on Trypanosoma cruzi [2] was determined as 76.5 µM; in the test on Vero, 178 µM; with Trypanosoma cruzi [1] it was 56.7 µM.

On to `C[C@]1(CO)CCC[C@]2(C)[C@H]3CC(=O)[C@@]4(C)[C@@H]([C@@H]3CC[C@@H]12)[C@@H]4CO`, for which the IC50 in the test on Vero amounted to 433 µM.

Turning to `C=CC1=C(C)[C@@H]2CC(=O)[C@H]3[C@](C)(COC(C)=O)CCC[C@]3(C)[C@H]2CC1`, the IC50 worked out at 79.1 µM in the test with Trypanosoma cruzi [2], 238 µM in the test with Vero and 17.7 µM in the test with Trypanosoma cruzi [1].

In the case of `CC(=O)OC[C@]1(C)CCC[C@]2(C)[C@H]3CCC(C=O)=C(C)[C@@H]3CC(=O)[C@@H]12`, the results for the IC50 in the test on Trypanosoma cruzi [2], in the test with Vero and with Trypanosoma cruzi [1] were 61.4 µM, 416 µM and 40.4 µM, respectively.

Turning to `C=CC1=C(C)[C@@H]2C[C@@H](O)[C@H]3[C@](C)(CO)CCC[C@]3(C)[C@H]2CC1`, in the test on Trypanosoma cruzi [2], the IC50 is 16 µM.

`C=CC1=C(C)[C@@H]2C[C@@H](O)[C@H]3[C@](C)(COC(C)=O)CCC[C@]3(C)[C@H]2CC1` returned an IC50 in the test with Trypanosoma cruzi [1] of 11 µM.

`C=C[C@@]1(O)CC[C@H]2[C@@H](C[C@@H](O)[C@H]3[C@](C)(COC(C)=O)CCC[C@]23C)C1=C` gave an IC50 in the test with Trypanosoma cruzi [1] of 16 µM.

In the case of `CO[C@@]12C[C@H]3[C@@H]([C@@H](O)[C@@H](OC(C)=O)[C@H]4[C@](C)(COC(C)=O)CCC[C@]34C)[C@@H](C)C1=CC(=O)O2` [CHAGRESLACTONE], the IC50 in the test with Vero turned out to be 225 µM; in the test with Trypanosoma cruzi [1], 75 µM.

Consider `C=CC1=C(CO)[C@@H]2C[C@@H](O)[C@H]3[C@](C)(COC(C)=O)CCC[C@]3(C)[C@H]2CC1` [CHAGRESNOL], for which the IC50 in the test with Trypanosoma cruzi [2] turned out to be 76 µM; in the test with Vero, 156 µM; with Trypanosoma cruzi [1], 38.8 µM.

Take `CC(=O)OC[C@H]1[C@@H]2[C@@H]3CC[C@H]4[C@@](C)(CO)CCC[C@]4(C)[C@H]3CC(=O)[C@@]21C` [CHAGRESNONE]: the IC50 with Trypanosoma cruzi [2] was 95.5 µM; in the test with Vero, 448 µM; in the test on Trypanosoma cruzi [1], 56.9 µM.

For the origin of these results see ChEMBL document CHEMBL1148923, “Novel cassane and cleistanthane diterpenes from Myrospermum frutescens: absolute stereochemistry of the cassane diterpene series” (J Nat Prod, 2004).
